Consider eleven molecules from ChEMBL document CHEMBL1136866, “Synthesis, antiplatelet and in silico evaluations of novel N-substituted-phenylamino-5-methyl-1H-1,2,3-triazole-4-carbohydrazides” (Bioorg Med Chem, 2009).

≈ marks a conversion by molar mass, not a printed value. Calls of active or inactive are those of the source. No cut-off for these calls is given here.

Format in all cases: functional
The nature of assay [1]: Antiplatelet activity in human citreated platelet rich plasma assessed as inhibition of arachidonic acid-induced platelet aggregation preincubated before arachidonic acid challenge. In a few lines: (§1)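 Human PRP prepared by whole-blood centrifugation (120g, 5 min, room temperature) and adjusted to 3.0 × 10^5 platelets/μL using homologous platelet-poor plasma (1500g, 5 min). Compound at 1–500 μg ml−1, or DMSO (final 1%), preincubated with PRP 2 min at 37 °C before agonist (ADP, adrenaline or arachidonic acid). IC50 in μg ml−1 from aggregation inhibition, assayed within 3 h of sampling.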

A short description of assay [2]: Antiplatelet activity in human citreated platelet rich plasma assessed as inhibition of arachidonic acid-induced platelet aggregation at 100 ug/ml preincubated before arachidonic acid challenge. In a few lines: (§2)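 Human PRP from whole blood spun 120g, 5 min, room temperature; platelet count set to 3.0 × 10^5/μL with homologous platelet-poor plasma (1500g, 5 min). PRP preincubated 2 min at 37 °C with compound at 100 μg ml−1 or DMSO solvent (final 1%), then agonist added (ADP, adrenaline or arachidonic acid). Read-out: % inhibition of aggregation, measured within 3 h of blood sampling.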

The nature of assay [3]: Antiplatelet activity in human citreated platelet rich plasma assessed as inhibition of adenosine diphosphate-induced platelet aggregation preincubated before adenosine diphosphate challenge. In short, it runs like this:
as §1

Assay [4] can be described thus: Antiplatelet activity in human citreated platelet rich plasma assessed as inhibition of adrenaline-induced platelet aggregation preincubated before adrenaline challenge. In short, it runs like this: as §1
The next assay concerns Platelet. Nature of the assay: Antiplatelet activity in human citreated platelet rich plasma assessed as inhibition of adrenaline-induced platelet aggregation at 100 ug/ml preincubated before adrenaline challenge. In a few lines: as §2
Assay [5] can be described thus: Antiplatelet activity in human citreated platelet rich plasma assessed as inhibition of adenosine diphosphate-induced platelet aggregation at 100 ug/ml preincubated before adenosine diphosphate challenge. In a few lines:
as §2

As usually defined, the IC50 is the concentration needed to halve the response being measured. As usually defined, the inhibition is the relative decrease from the control value, in per cent. With `Cc1c(C(=O)N/N=C/c2ccncc2)nnn1Nc1ccccc1`, the 50% inhibitory concentration (IC50) in assay [1] is 8.8 µg/mL (≈ 27.4 µM); in assay [3], 278 µg/mL (≈ 864 µM); in assay [4], 161 µg/mL (≈ 501 µM). The inhibition at 100 µg/mL in assay [2] was not below 50%.

Turning to `Cc1c(C(=O)N/N=C/c2ccccc2)nnn1Nc1ccc(Cl)cc1`, the IC50 in assay [1] came out at 32.2 µg/mL (≈ 90.8 µM); in assay [3], 180 µg/mL (≈ 508 µM); in assay [4], 28.9 µg/mL (≈ 81.5 µM). For the same molecule, the inhibition entry with Platelet is “Active”. The inhibition at 100 µg/mL in assay [2] is not below 50%.

Take `Cc1c(C(=O)N/N=C/c2ccco2)nnn1Nc1ccc(Cl)cc1`: the half-maximal inhibitory concentration (IC50) in assay [1] stood at 8.9 µg/mL (≈ 25.8 µM); in assay [3], 261 µg/mL (≈ 757 µM); in assay [4], 7.8 µg/mL (≈ 22.6 µM). For the same molecule, the inhibition result in the assay on Platelet is “Active”. Also, the inhibition at 100 µg/mL in assay [2] is not below 50%.

For the molecule `Cc1c(C(=O)N/N=C/c2ccc([N+](=O)[O-])o2)nnn1Nc1ccc(Cl)cc1`, the half-maximal inhibitory concentration (IC50) is 35.5 µg/mL (≈ 91.1 µM) in assay [1], 136 µg/mL (≈ 350 µM) in assay [3] and 147 µg/mL (≈ 377 µM) in assay [4]. Further, in assay [2], the inhibition at 100 µg/mL was not below 50%.

As to `Cc1c(C(=O)N/N=C/c2ccccc2)nnn1Nc1ccccc1`, the half-inhibitory concentration (IC50) amounted to 230 µg/mL (≈ 718 µM) in assay [1], 19 µg/mL (≈ 59.4 µM) in assay [3] and 9.6 µg/mL (≈ 30 µM) in assay [4]. For the same molecule, the inhibition entry in the assay on Platelet is “Active”. In addition, in assay [5], the inhibition at 100 µg/mL is more than 50%.

As to `Cc1c(C(=O)N/N=C/c2ccncc2)nnn1Nc1ccc(Cl)cc1`, the 50% inhibitory concentration (IC50) came to 33.1 µg/mL (≈ 93 µM) in assay [1], 169 µg/mL (≈ 474 µM) in assay [3] and 145 µg/mL (≈ 406 µM) in assay [4]. In addition, the inhibition at 100 µg/mL in assay [2] is not below 50%.

As to `Cc1c(C(=O)N/N=C/c2ccc(Br)s2)nnn1Nc1ccc(Cl)cc1`, the half-maximal inhibitory concentration (IC50) in assay [1] was found to be 9.1 µg/mL (≈ 20.7 µM); in assay [3], 332 µg/mL (≈ 756 µM); in assay [4], 144 µg/mL (≈ 328 µM). Also, the inhibition at 100 µg/mL in assay [2] was not below 50%.

Consider `Cc1c(C(=O)N/N=C/c2ccc([N+](=O)[O-])o2)nnn1Nc1ccccc1`, for which the IC50 in assay [1] stood at 169 µg/mL (≈ 476 µM); in assay [3], 11.6 µg/mL (≈ 32.6 µM); in assay [4], 8.9 µg/mL (≈ 25 µM). Besides, the inhibition result in the assay on Platelet is “Active”. In addition, the inhibition at 100 µg/mL in assay [5] was more than 50%.

For the molecule `CC(=O)Oc1ccccc1C(=O)O` [ASPIRIN], the IC50 in assay [1] stood at 32.5 µg/mL (≈ 180 µM); in assay [3], 21.5 µg/mL (≈ 119 µM); in assay [4], 11.7 µg/mL (≈ 64.9 µM).

For the molecule `Cc1c(C(=O)N/N=C/c2ccc(Br)s2)nnn1Nc1ccccc1`, the IC50 in assay [1] came out at 9.1 µg/mL (≈ 22.5 µM); in assay [3], 317 µg/mL (≈ 782 µM); in assay [4], 13.4 µg/mL (≈ 33.1 µM). In addition, in the assay on Platelet, the inhibition result was “Active”. For the same molecule, in assay [2], the inhibition at 100 µg/mL was not below 50%.

Consider `Cc1c(C(=O)N/N=C/c2ccco2)nnn1Nc1ccccc1`, for which the 50% inhibitory concentration (IC50) was 112 µg/mL (≈ 359 µM) in assay [1], 338 µg/mL (≈ 1090 µM) in assay [3] and 20.1 µg/mL (≈ 64.8 µM) in assay [4]. The inhibition result in the assay with Platelet was “Active”.
